Test results reported in ChEMBL document CHEMBL5696442, “Discovery of type II inhibitors of TGFβ-activated kinase 1 (TAK1) and mitogen-activated protein kinase kinase kinase kinase 2 (MAP4K2)” (J Med Chem, 2015).
Activity calls are given as the source filed them. The rule behind the calls is not given here.

What was measured:
[1] = target: Serine/threonine-protein kinase 38-like (Homo sapiens) (UniProt Q9Y2H1); assay: Inhibition of NDR2 Lys1 labeling site in human Huh-7 cell lysate at 1 uM by KiNativ Profiling analysis relative to control; type: subcellular
[2] = target: T1, Scaffold protein ILK (Homo sapiens) (UniProt Q13418); assay: Inhibition of ILK Lys1 labeling site in human Huh-7 cells at 1 uM by KiNativ Profiling analysis relative to control; type: cell-based
T1 sequence (whole entry): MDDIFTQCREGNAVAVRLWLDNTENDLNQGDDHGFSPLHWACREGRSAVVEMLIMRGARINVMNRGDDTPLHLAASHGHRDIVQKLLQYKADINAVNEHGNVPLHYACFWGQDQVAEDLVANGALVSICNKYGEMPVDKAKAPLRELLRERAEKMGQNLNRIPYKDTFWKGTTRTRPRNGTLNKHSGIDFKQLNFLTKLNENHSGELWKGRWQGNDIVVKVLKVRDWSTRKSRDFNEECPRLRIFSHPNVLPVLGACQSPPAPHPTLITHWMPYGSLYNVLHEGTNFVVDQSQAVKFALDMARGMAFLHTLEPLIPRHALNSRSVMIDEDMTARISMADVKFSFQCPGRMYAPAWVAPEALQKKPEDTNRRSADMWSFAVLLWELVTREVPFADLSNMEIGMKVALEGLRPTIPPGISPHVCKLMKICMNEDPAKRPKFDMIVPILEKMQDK

[3] = target: Mitogen-activated protein kinase kinase kinase kinase 4 (Homo sapiens, UniProt O95819); assay: Inhibition of ZC1/HGK Lys1 labeling site in human Huh-7 cell lysate at 1 uM by KiNativ Profiling analysis relative to control; type: subcellular
[4] = target: Rho-associated protein kinase 1 (Homo sapiens) (UniProt Q13464); assay: Inhibition of ROCK1 in human Huh-7 cell lysate at 1 uM by KiNativ Profiling analysis relative to control; type: subcellular
Chain of Rho-associated protein kinase 1 (Homo sapiens) (Q13464 2-1354 limits assumed): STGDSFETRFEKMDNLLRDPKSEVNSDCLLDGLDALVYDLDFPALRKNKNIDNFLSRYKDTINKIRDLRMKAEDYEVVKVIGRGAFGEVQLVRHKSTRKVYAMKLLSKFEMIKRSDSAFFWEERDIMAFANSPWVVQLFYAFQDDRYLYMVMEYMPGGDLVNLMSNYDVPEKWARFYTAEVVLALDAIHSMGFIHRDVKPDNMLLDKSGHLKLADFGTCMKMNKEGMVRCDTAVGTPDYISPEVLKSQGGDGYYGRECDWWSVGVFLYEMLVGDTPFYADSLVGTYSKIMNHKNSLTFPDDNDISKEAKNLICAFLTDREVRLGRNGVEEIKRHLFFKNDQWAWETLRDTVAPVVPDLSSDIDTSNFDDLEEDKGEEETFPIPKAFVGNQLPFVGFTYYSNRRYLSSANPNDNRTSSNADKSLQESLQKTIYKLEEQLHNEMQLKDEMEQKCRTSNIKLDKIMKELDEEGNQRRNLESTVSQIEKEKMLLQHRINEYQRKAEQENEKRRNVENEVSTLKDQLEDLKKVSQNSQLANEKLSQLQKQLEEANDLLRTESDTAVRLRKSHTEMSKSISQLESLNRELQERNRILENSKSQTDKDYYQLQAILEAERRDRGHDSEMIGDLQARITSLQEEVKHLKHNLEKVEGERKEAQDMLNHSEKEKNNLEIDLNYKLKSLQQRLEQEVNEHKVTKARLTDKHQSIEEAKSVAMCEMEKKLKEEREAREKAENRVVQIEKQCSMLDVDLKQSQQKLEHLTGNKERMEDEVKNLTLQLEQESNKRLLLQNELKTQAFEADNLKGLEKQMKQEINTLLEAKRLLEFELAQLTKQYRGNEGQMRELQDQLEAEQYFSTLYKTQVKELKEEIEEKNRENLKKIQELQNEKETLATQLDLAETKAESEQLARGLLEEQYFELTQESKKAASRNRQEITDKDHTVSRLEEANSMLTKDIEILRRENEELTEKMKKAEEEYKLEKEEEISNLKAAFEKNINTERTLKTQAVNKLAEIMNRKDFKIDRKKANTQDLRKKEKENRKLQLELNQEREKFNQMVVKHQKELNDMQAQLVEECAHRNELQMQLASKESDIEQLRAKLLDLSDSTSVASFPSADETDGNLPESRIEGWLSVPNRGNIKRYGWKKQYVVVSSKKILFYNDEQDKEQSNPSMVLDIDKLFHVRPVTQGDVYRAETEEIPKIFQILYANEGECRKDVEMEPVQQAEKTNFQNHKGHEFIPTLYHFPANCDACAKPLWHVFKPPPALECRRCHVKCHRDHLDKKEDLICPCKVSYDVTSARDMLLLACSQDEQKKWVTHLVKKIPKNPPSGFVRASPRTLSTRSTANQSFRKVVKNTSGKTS

[5] = target: Microtubule-associated serine/threonine-protein kinase 4 (Homo sapiens) (UniProt O15021); assay: Inhibition of MAST4 Lys2 labeling site in human A-375 cells at 5 uM by KiNativ Profiling analysis relative to control; type: cell-based
Procedure, shortened: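 Live A375 melanoma cells were treated with compound at 5 or 0.5 μM, then lysed. Lysates were labeled with a lysine-reactive ATP or ADP-biotin probe. Read-out was the compound's protection of kinase labeling sites from probe labeling (KiNativ).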

[6] = tested on: Tyrosine-protein kinase ABL1 (Homo sapiens), P00519 [Q252H]; assay: Inhibition of nonphosphorylated ABL1 Q252H mutant (unknown origin) at 1 uM by Ambit Kinomescan binding assay relative to control
[7] = target: Serine/threonine-protein kinase ULK2 (Homo sapiens) (UniProt Q8IYT8); assay: Inhibition of ULK2 (unknown origin) at 1 uM by Ambit Kinomescan binding assay relative to control
[8] = target: Phosphatidylinositol 4-kinase alpha (Homo sapiens) (UniProt P42356); assay: Inhibition of PI4KA ATP labeling site in human A-375 cells at 0.5 uM by KiNativ Profiling analysis relative to control; type: cell-based
Chain of Phosphatidylinositol 4-kinase alpha (Homo sapiens) (P42356 whole entry, looked up, the tested form may be a part): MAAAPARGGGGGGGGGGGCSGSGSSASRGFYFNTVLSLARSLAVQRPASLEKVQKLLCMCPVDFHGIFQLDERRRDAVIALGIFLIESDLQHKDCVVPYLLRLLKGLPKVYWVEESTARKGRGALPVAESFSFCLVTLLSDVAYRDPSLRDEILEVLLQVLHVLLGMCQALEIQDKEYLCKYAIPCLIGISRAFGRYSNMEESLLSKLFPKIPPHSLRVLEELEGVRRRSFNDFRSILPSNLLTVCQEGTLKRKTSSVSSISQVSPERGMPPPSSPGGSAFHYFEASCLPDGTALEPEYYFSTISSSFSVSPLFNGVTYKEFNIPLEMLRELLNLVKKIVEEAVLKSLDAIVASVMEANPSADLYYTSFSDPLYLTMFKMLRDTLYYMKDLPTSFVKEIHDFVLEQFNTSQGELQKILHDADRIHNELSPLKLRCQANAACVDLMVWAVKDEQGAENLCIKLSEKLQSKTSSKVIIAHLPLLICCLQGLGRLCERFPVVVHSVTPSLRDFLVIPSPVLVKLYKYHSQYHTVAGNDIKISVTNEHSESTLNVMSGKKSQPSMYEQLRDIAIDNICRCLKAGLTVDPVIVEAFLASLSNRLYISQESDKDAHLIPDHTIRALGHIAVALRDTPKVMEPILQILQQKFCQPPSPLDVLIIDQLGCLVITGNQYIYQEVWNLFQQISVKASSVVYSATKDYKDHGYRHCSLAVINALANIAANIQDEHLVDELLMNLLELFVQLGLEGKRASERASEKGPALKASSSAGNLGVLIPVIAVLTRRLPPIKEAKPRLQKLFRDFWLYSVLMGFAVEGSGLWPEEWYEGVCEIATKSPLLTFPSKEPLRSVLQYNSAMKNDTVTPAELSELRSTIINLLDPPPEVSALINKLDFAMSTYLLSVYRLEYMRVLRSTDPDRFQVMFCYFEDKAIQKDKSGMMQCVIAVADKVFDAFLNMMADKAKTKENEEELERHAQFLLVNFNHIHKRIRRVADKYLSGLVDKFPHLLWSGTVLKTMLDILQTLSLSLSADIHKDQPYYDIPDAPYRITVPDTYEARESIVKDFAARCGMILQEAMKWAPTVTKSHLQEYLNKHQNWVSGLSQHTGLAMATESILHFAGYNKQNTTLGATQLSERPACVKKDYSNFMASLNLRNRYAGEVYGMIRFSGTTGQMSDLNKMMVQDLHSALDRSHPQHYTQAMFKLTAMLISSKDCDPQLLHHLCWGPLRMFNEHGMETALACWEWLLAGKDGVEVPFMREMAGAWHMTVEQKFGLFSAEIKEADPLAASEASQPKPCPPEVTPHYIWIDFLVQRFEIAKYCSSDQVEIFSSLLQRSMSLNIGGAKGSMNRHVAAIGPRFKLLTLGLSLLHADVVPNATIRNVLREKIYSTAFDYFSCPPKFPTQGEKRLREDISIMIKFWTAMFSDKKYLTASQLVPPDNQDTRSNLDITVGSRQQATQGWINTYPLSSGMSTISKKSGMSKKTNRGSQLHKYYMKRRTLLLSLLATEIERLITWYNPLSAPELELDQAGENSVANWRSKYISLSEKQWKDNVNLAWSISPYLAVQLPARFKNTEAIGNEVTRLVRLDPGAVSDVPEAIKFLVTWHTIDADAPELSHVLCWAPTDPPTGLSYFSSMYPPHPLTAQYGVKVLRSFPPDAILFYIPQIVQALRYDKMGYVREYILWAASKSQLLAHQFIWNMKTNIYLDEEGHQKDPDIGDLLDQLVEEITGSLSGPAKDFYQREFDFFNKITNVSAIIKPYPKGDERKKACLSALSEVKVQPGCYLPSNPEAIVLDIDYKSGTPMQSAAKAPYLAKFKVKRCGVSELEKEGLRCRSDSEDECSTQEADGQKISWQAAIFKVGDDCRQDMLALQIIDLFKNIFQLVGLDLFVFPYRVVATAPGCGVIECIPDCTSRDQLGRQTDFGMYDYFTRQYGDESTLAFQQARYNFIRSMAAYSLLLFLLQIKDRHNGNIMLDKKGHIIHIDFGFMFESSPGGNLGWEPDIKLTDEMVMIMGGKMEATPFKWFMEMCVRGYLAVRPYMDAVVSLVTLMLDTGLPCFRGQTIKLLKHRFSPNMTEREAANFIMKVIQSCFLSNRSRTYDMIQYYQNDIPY

[9] = target: Ribosomal protein S6 kinase alpha-1 (Homo sapiens) (UniProt Q15418); assay: Inhibition of C-terminal RPS6KA1 kinase domain 2 (unknown origin) at 10 uM by Ambit Kinomescan binding assay
[10] = target: Cyclin-dependent kinase 13 (Homo sapiens) (UniProt Q14004); assay: Inhibition of CHED K2 labeling site in human Huh-7 cells at 10 uM by KiNativ Profiling analysis relative to control; type: cell-based
[11] = target: T2, Ephrin type-B receptor 2 (Homo sapiens) (UniProt P29323); assay: Inhibition of EPHB2 (unknown origin) at 10 uM by Ambit Kinomescan binding assay relative to control
T2 sequence (whole entry): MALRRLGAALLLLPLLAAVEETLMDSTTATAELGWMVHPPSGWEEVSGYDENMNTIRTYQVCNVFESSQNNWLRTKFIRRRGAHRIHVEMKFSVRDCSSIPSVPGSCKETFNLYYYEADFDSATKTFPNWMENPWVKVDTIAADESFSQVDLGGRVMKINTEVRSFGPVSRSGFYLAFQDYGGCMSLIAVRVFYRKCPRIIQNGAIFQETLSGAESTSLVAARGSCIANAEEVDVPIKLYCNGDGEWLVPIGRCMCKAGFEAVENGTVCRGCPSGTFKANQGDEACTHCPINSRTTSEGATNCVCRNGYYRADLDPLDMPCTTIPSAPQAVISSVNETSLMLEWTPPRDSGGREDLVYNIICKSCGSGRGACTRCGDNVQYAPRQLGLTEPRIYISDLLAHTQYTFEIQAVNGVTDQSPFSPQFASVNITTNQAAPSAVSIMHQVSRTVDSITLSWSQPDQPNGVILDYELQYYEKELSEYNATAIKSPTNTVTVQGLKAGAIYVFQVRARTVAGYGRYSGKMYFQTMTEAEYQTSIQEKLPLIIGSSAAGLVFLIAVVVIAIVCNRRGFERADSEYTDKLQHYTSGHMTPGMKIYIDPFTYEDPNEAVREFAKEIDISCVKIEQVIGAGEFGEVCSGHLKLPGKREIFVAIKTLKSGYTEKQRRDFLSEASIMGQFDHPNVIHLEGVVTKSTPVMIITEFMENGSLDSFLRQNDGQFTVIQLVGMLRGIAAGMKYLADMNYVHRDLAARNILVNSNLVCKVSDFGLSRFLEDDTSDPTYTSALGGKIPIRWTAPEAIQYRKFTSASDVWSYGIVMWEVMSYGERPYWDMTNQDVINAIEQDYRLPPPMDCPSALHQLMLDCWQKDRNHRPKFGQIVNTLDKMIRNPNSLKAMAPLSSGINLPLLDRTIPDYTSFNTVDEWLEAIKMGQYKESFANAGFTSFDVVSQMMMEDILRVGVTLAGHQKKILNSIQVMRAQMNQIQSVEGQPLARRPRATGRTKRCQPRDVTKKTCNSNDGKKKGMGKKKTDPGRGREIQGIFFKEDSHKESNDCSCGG

[12] = target: Phosphatidylinositol 4,5-bisphosphate 3-kinase catalytic subunit gamma isoform (Homo sapiens) (UniProt P48736); assay: Inhibition of PIK3CG (unknown origin) at 10 uM by Ambit Kinomescan binding assay
[13] = target: Bone morphogenetic protein receptor type-2 (Homo sapiens) (UniProt Q13873); assay: Inhibition of BMPR2 (unknown origin) at 10 uM by Ambit Kinomescan binding assay
Chain of Bone morphogenetic protein receptor type-2 (Homo sapiens) (Q13873 whole entry): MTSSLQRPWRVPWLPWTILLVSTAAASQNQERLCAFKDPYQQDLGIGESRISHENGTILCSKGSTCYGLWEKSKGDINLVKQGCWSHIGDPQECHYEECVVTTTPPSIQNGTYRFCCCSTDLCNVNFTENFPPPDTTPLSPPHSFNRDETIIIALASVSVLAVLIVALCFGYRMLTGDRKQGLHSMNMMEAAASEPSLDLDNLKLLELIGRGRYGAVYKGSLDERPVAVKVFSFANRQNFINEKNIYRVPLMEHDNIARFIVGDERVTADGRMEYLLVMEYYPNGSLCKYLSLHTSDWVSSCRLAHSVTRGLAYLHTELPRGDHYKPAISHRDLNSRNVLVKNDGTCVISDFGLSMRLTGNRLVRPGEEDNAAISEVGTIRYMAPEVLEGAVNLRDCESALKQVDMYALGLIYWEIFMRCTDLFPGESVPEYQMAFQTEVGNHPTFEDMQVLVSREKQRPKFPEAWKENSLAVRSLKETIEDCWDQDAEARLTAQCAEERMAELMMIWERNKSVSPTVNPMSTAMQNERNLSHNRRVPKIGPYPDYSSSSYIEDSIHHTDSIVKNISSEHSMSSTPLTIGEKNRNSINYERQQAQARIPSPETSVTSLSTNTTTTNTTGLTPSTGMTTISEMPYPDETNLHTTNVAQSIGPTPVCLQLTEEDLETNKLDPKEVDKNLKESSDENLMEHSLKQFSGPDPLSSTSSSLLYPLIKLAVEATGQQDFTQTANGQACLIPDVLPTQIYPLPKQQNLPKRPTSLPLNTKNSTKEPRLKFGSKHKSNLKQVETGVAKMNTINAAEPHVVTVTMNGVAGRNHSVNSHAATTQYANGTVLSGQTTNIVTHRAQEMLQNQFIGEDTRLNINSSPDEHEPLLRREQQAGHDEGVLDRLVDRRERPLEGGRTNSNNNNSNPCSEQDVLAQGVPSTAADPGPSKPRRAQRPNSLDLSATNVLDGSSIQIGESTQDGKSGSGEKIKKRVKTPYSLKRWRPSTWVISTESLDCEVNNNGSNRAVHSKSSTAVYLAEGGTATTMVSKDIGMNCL

[14] = target: Mitogen-activated protein kinase 10 (Homo sapiens, UniProt P53779); assay: Inhibition of JNK3 (unknown origin) at 10 uM by Ambit Kinomescan binding assay relative to control
Chain of Mitogen-activated protein kinase 10 (P53779 whole entry): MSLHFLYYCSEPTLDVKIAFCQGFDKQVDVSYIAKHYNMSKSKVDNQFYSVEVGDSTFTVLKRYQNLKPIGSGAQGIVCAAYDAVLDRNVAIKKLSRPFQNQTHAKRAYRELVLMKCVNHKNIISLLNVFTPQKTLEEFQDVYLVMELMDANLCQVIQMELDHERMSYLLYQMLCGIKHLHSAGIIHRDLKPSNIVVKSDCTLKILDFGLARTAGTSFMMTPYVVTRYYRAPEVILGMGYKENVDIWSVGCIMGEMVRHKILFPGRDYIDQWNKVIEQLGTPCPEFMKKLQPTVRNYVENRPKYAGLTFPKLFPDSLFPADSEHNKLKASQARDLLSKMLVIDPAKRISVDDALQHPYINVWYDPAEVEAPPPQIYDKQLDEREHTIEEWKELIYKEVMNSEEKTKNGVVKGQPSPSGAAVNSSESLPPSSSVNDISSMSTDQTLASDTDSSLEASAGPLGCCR

## CNc1cc(Oc2cc(C(=O)Nc3cc(N4CCN(C)CC4)cc(C(F)(F)F)c3)ccc2C)ncn1
[1]
  inhibition: -6.7%
[2]
  inhibition: -6.7%
[3]
  inhibition: 0.3%
[4]
  inhibition: 7.6%

## CCN1CCN(Cc2ccc(NC(=O)c3ccc(C)c(/C=C/c4cnc5[nH]ccc5c4OC)c3)cc2C(F)(F)F)CC1
[5]
  inhibition: -8.4%
[6]
  inhibition: 1.4%
[7]
  inhibition: 81%
[8]
  inhibition: -8%

## CCN1CCN(Cc2ccc(NC(=O)c3ccc(C)c(Oc4ccnc5[nH]ccc45)c3)cc2C(F)(F)F)CC1
[9]
  inhibition: inactive
[10]
  inhibition: inactive
[11]
  inhibition: 11%
[12]
  inhibition: inactive
[13]
  inhibition: inactive
[14]
  inhibition: 12%
